From ChEMBL document CHEMBL1125049, “Aporphines as antagonists of dopamine D-1 receptors” (J Med Chem, 1990) come the findings set out here.

Active and inactive are the calls of the source. The rule behind the calls is not given here.

For one assay, the target named is D(1A) dopamine receptor (Rattus norvegicus, UniProt P18901).
For another assay, the target named is D(2) dopamine receptor (Rattus norvegicus, UniProt P61169). Put plainly: In vitro binding affinity towards rat Dopamine receptor D2 by [3H]spiperone displacement.
Assay [1] is filed under the species Rattus norvegicus. The assay is classed as functional.
For assay [2], the species on record is Rattus norvegicus. Put plainly: Ability to stimulate adenylate cyclase in rat retinal tissue over basal levels; NS=no significant stimulation. The assay is classed as functional. The gist of the method: (§1)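 Agonist mode: adenylate cyclase stimulation measured in rat retinal tissue in vitro, with (R)-apomorphine as positive control for D-1 agonist activity; assay run by a previously published adenylate cyclase procedure.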

The species named for assay [3] is Rattus norvegicus. Type of assay: functional. The source holds these as a separate data set.
Assay [4] is filed under the species Rattus norvegicus. Put plainly: Ability to stimulate adenylate cyclase in rat retinal tissue over basal levels. Type of assay: functional. Put shortly:
as §1

Assay [5] can be described thus: Activity was determined against Adenylate cyclase.
For assay [6], the species on record is Rattus norvegicus. The assay can be described thus: Ability to block adenylate cyclase stimulation caused by 10 uM dopamine in rat retinal tissue in vitro at a concentration of 100 uM. The assay is classed as functional.

A word on the IC50: it is the midpoint of a concentration-inhibition curve. A lower IC50 goes with greater potency. In general, Inhibition refers to the change of the read-out against control, counted positive when it falls. Read a high Inhibition as a strong effect.

Sequence of D(1A) dopamine receptor (P18901 whole entry): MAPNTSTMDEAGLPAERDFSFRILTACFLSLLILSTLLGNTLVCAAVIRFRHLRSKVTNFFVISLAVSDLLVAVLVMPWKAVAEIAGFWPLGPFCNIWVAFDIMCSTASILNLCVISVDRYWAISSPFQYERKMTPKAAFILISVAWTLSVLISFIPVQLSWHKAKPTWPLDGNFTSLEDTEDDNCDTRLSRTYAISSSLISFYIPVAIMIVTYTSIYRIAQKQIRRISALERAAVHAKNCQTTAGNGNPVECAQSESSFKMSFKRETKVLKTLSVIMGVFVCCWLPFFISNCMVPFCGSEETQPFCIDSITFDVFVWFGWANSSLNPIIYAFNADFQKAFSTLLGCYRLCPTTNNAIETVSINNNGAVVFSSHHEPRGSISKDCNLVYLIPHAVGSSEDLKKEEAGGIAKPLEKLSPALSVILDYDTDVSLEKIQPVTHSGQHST
Sequence of D(2) dopamine receptor (P61169 whole entry): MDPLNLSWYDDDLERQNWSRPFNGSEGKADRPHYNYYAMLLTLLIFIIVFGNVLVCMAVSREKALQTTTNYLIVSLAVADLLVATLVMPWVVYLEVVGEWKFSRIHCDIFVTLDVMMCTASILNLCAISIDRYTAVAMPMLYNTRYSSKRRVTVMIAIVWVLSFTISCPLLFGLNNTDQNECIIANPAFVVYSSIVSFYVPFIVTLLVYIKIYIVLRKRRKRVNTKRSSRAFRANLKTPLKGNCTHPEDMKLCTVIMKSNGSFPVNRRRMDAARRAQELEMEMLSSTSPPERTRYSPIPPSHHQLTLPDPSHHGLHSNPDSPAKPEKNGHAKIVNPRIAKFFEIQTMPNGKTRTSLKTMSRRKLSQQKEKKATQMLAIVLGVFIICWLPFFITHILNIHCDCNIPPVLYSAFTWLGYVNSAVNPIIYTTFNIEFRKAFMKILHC

Regarding `COc1ccc2c(c1O)-c1cccc3c1[C@@H](C2)N(C)CC3` [APOCIDEINE], the IC50 on D(1A) dopamine receptor came to 13300 nM; on D(2) dopamine receptor, 2080 nM. In addition, the Inhibition in the assay listed under Rattus norvegicus [1] is on record as 5.7%. For the same compound, in the assay filed under Rattus norvegicus [2], the Stimulation entry is “inactive”.
Regarding `CN1CCc2cccc3c2[C@H]1Cc1c(Br)cc(Br)c(O)c1-3`, the IC50 against D(1A) dopamine receptor and at D(2) dopamine receptor was greater than 1000 nM each time. Besides, the Inhibition in the assay listed under Rattus norvegicus [3] is on record as 8.5%; in the assay listed under Rattus norvegicus [1] it was 45.9%.
`CN1CCc2cccc3c2[C@@H]1Cc1c(Br)ccc(O)c1-3`: the IC50 is 8610 nM on D(1A) dopamine receptor and greater than 10000 nM at D(2) dopamine receptor. In addition, the Inhibition in the assay filed under Rattus norvegicus [3] was determined as 11.9%; in the assay filed under Rattus norvegicus [1], 79.4%.
As for `COc1cccc2c1-c1cccc3c1[C@H](C2)N(C)CC3`, the IC50 was determined as 12100 nM on D(1A) dopamine receptor and 829 nM at D(2) dopamine receptor. Moreover, the values for the Inhibition in the assay filed under Rattus norvegicus [3] and in the assay filed under Rattus norvegicus [1] were 0.7% and 0%, respectively.
With `CN1CCc2cccc3c2[C@H]1Cc1cccc(O)c1-3`, the IC50 turned out to be 107 nM against D(1A) dopamine receptor and 58 nM on D(2) dopamine receptor. Also, the Inhibition in the assay filed under Rattus norvegicus [3] is 31.2%; in the assay listed under Rattus norvegicus [1], 87.8%. Further, the Stimulation result in the assay filed under Rattus norvegicus [2] is “inactive”.
For `CN1CCc2cccc3c2[C@H]1Cc1c(Cl)ccc(O)c1-3`, the figures for the IC50 against D(1A) dopamine receptor and on D(2) dopamine receptor were 561 nM and 500 nM, respectively. Further, the Inhibition in the assay listed under Rattus norvegicus [3] is 12.6%; in the assay filed under Rattus norvegicus [1], 71.6%.
For `CN1CCc2cccc3c2[C@H]1Cc1ccc(Br)c(O)c1-3`, the IC50 was found to be 171 nM against D(1A) dopamine receptor and 664 nM on D(2) dopamine receptor. Moreover, the Inhibition in the assay listed under Rattus norvegicus [3] is on record as 24.4%; in the assay filed under Rattus norvegicus [1], 87.8%. Further, the inhibition result in the assay filed under Rattus norvegicus [2] is “inactive”.
For the compound `COc1ccc2c(c1O)-c1c3c(cc4c1[C@H](C2)N(C)CC4)OCO3` [(S)-BULBOCAPNINE], the values for the IC50 against D(1A) dopamine receptor and on D(2) dopamine receptor were 739 nM and 14000 nM, respectively. Further, the values for the Inhibition in the assay filed under Rattus norvegicus [3] and in the assay listed under Rattus norvegicus [1] were 24.4% and 85.1%, respectively.
As for `CN1CCc2cccc3c2[C@@H]1Cc1ccc(Br)c(O)c1-3`, the IC50 against D(1A) dopamine receptor was 3340 nM; on D(2) dopamine receptor, 2930 nM. Besides, the Inhibition in the assay listed under Rattus norvegicus [3] is recorded as 9.8%; in the assay listed under Rattus norvegicus [1], 54.2%.
For `COc1cccc2c1-c1cccc3c1[C@@H](C2)N(C)CC3`, the IC50 on D(1A) dopamine receptor was found to be 3280 nM; on D(2) dopamine receptor, 2160 nM. Further, the Inhibition in the assay filed under Rattus norvegicus [3] is 7.7%; in the assay filed under Rattus norvegicus [1], 31.7%.
As to `CN1CCc2cccc3c2[C@@H]1Cc1cccc(O)c1-3`, the IC50 on D(1A) dopamine receptor worked out at 5060 nM; on D(2) dopamine receptor, 2240 nM. Further, the Inhibition is 0.8% in the assay listed under Rattus norvegicus [3] and 38% in the assay listed under Rattus norvegicus [1]. The Stimulation result in the assay listed under Rattus norvegicus [2] was “inactive”.
Regarding `CN1CCc2cccc3c2[C@H]1Cc1ccc(Cl)c(O)c1-3`, the IC50 against D(1A) dopamine receptor stood at 637 nM; on D(2) dopamine receptor it was 803 nM. In addition, the figures for the Inhibition in the assay filed under Rattus norvegicus [3] and in the assay listed under Rattus norvegicus [1] were 19.7% and 82%, respectively.
`CN1CCc2cccc3c2[C@H]1Cc1ccc(O)c(O)c1-3` [APOMORPHINE] yielded a Stimulation in the assay filed under Rattus norvegicus [4] of 91.5%.
Regarding `CN1CCc2cccc3c2[C@@H]1Cc1cc(Br)cc(O)c1-3`, the IC50 on D(1A) dopamine receptor and on D(2) dopamine receptor was greater than 1000 nM throughout. Further, the values for the Inhibition in the assay listed under Rattus norvegicus [3] and in the assay filed under Rattus norvegicus [1] were 16.8% and 3.2%, respectively.
As for `CN1CCc2cccc3c2[C@H]1Cc1c([N+](=O)[O-])ccc(O)c1-3`, the Inhibition in the assay filed under Rattus norvegicus [3] is 7.2%; in the assay filed under Rattus norvegicus [1], 33.5%.
Take `CN1CCc2cccc3c2[C@H]1Cc1cc(Br)cc(O)c1-3`: the IC50 worked out at 818 nM against D(1A) dopamine receptor and 2580 nM on D(2) dopamine receptor. The Inhibition in the assay filed under Rattus norvegicus [3] was determined as 5.3%; in the assay filed under Rattus norvegicus [1], 73.4%. Besides, in the assay filed under Rattus norvegicus [2], the inhibition entry is “inactive”.
As to `CN1CCc2cc(Cl)c(O)cc2[C@@H](c2ccccc2)C1` [SCH-23390], the Inhibition in the assay filed under Rattus norvegicus [3] amounted to 86%; in the assay filed under Rattus norvegicus [1] it was 89.7%. Further, in assay [5], half-maximal inhibition (IC50) required 3 nM.
Take `CCCN1CCC[C@@H]2Cc3nc(N)ncc3C[C@H]21` [QUINELORANE]: the IC50 is greater than 10000 nM against D(1A) dopamine receptor and 151 nM at D(2) dopamine receptor. Also, the Inhibition in the assay listed under Rattus norvegicus [6] was 6.8%. Also, in the assay filed under Rattus norvegicus [2], the Stimulation result was “inactive”.
As for `CN1CCc2cccc3c2[C@@H]1Cc1ccc(O)c(O)c1-3` [(S)APOMORPHINE], the Inhibition in the assay filed under Rattus norvegicus [1] came to 42.3%.
In the case of `CN1CCc2cccc3c2[C@H]1Cc1c(Br)ccc(O)c1-3`, the IC50 was found to be 181 nM against D(1A) dopamine receptor and 449 nM on D(2) dopamine receptor. Also, the Inhibition was determined as 13.1% in the assay filed under Rattus norvegicus [3] and 83.3% in the assay filed under Rattus norvegicus [1]. The Stimulation result in the assay listed under Rattus norvegicus [2] was “inactive”.
